Data reported in PMC10975593 (ACS Omega, 2024).
Like-named read-outs stand apart in the source and are kept apart here.

Tests used:
UACC-257 = assay: NCI 60-cell line screen; type: cell-based, human; details: for GI50 / IC50 / CC50: Homo sapiens; for GI50 / IC50: UACC-257; for CC50: UACC-257, read-out: LC50; for TGI: UACC-257, melanoma
Procedure, shortened: (§1)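 Test compounds were submitted to the National Cancer Institute and run under NCI's standard 60-cell-line protocols. Read-outs were taken from percent-growth versus log-concentration curves.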

OVCAR-3 = assay: NCI 60-cell line screen; type: cell-based, human; details: for GI50 / IC50 / CC50: Homo sapiens; for GI50 / IC50: OVCAR-3; for CC50: OVCAR-3, read-out: LC50; for TGI: OVCAR-3, ovarian cancer
[1] = test system: MCF-7 and A549 cancer cell lines; assay: MTT assay, range over both cell lines; type: cell-based; details: read-out: IC50 values, range
Procedure, shortened: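 A549 in DMEM and MCF-7 in RPMI, each with 10% heat-inactivated FBS, 1% penicillin/streptomycin and 2 mmol/L glutamine at 37 °C, 5% CO2. Seeded at 2000 (A549) or 10,000 (MCF-7) cells/well and attached 24 h. Then 72 h with test compound at varying concentrations. MTT (5 mg/mL stock) added for 4 h at 37 °C, formazan dissolved in DMSO, absorbance read at 450/540 nm. Triplicates in three separate experiments.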

NCI 60 cell line panel = assay: NCI 60-cell line inhibition, range over panel; type: cell-based; details: Homo sapiens; for GI50: read-out: GI50, range over cell lines; for IC50: read-out: IC50, range over cell lines
NCI-H460 = assay: NCI 60-cell line screen; type: cell-based, human; details: for GI50 / IC50 / CC50: Homo sapiens; for GI50 / IC50: NCI-H460; for CC50: NCI-H460, read-out: LC50; for TGI: NCI-H460, non-small cell lung cancer
M14 = assay: NCI 60-cell line screen; type: cell-based, human; details: for GI50 / IC50 / CC50: Homo sapiens; for GI50 / IC50: M14; for CC50: M14, read-out: LC50; for TGI: M14, melanoma
KM12 = assay: NCI 60-cell line screen; type: cell-based, human; details: for GI50 / IC50 / CC50: Homo sapiens; for GI50 / IC50: KM12; for CC50: KM12, read-out: LC50; for TGI: KM12, colon cancer
SW-620 = assay: NCI 60-cell line screen; type: cell-based, human; details: for GI50 / IC50 / CC50: Homo sapiens; for GI50 / IC50: SW-620; for CC50: SW-620, read-out: LC50; for TGI: SW-620, colon cancer
Procedure, shortened: as §1

T-47D = assay: NCI 60-cell line screen; type: cell-based, human; details: for GI50 / IC50 / CC50: Homo sapiens, T47D; for CC50: read-out: LC50; for TGI: T-47D, breast cancer
Procedure, shortened: as §1

BT-549 = assay: NCI 60-cell line screen; type: cell-based, human; details: for TGI: BT-549, breast cancer; for GI50 / IC50 / CC50: Homo sapiens; for GI50 / IC50: BT-549; for CC50: BT-549, read-out: LC50
A549/ATCC = assay: NCI 60-cell line screen; type: cell-based, human; details: for TGI: A549/ATCC, non-small cell lung cancer; for GI50 / IC50 / CC50: Homo sapiens; for GI50 / IC50: A549; for CC50: A549, read-out: LC50
786-0 = assay: NCI 60-cell line screen; type: cell-based, human; details: for TGI: 786-0, renal cancer; for GI50 / IC50 / CC50: Homo sapiens; for GI50 / IC50: 786-0; for CC50: 786-0, read-out: LC50
SNB-75 = assay: NCI 60-cell line screen; type: cell-based, human; details: for GI50 / IC50 / CC50: Homo sapiens; for GI50 / IC50: SNB-75; for CC50: SNB-75, read-out: LC50; for TGI: SNB-75, CNS cancer
Procedure, shortened: as §1

TK-10 = assay: NCI 60-cell line screen; type: cell-based, human; details: for GI50 / IC50 / CC50: Homo sapiens; for GI50 / IC50: TK-10; for CC50: TK-10, read-out: LC50; for TGI: TK-10, renal cancer
Procedure, shortened: as §1

SF-539 = assay: NCI 60-cell line screen; type: cell-based, human; details: for GI50 / IC50 / CC50: Homo sapiens; for GI50 / IC50: SF-539; for CC50: SF-539, read-out: LC50; for TGI: SF-539, CNS cancer
Procedure, shortened: as §1

SK-MEL-2 = assay: NCI 60-cell line screen; type: cell-based, human; details: for GI50 / IC50 / CC50: Homo sapiens; for GI50 / IC50: SK-MEL-2; for CC50: SK-MEL-2, read-out: LC50; for TGI: SK-MEL-2, melanoma
Procedure, shortened: as §1

AKT3 (PKB γ) = AKT3 (PKB γ) (Homo sapiens, UniProt Q9Y243); assay: Kinase selectivity for OMS14; type: biochemical
Sequence of AKT3 (PKB γ) (Q9Y243 whole entry): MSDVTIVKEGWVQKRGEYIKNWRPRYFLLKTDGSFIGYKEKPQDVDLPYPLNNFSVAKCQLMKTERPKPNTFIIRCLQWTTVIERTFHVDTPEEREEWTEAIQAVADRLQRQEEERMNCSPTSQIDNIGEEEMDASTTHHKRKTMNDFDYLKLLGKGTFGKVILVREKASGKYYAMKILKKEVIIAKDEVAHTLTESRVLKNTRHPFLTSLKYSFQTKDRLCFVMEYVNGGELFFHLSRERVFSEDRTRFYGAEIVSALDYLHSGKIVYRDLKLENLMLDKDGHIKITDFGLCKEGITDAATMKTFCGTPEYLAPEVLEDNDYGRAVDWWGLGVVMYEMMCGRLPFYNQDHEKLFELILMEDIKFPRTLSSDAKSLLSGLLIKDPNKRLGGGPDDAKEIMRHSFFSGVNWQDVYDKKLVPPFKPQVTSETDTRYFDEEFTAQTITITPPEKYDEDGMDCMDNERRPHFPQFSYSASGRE

[2] = target: PIK3CD/PIK3R1 (p110 δ/p85 α) (Homo sapiens, UniProt O00329); assay: Kinase selectivity for OMS14; type: biochemical
CDK1/cyclin B = CDK1/cyclin B (Homo sapiens, UniProt P06493); assay: Kinase selectivity for OMS14; type: biochemical
Sequence of CDK1/cyclin B (P06493 whole entry): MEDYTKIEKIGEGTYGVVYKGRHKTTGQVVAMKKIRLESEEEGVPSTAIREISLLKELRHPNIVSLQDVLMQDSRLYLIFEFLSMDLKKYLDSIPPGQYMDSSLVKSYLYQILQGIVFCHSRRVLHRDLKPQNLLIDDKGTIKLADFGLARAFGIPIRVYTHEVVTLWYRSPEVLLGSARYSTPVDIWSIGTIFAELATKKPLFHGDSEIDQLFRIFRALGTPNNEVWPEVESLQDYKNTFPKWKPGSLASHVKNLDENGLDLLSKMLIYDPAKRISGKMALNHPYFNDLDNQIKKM
Sequence of CDK1/cyclin B (P14635 whole entry, further chain): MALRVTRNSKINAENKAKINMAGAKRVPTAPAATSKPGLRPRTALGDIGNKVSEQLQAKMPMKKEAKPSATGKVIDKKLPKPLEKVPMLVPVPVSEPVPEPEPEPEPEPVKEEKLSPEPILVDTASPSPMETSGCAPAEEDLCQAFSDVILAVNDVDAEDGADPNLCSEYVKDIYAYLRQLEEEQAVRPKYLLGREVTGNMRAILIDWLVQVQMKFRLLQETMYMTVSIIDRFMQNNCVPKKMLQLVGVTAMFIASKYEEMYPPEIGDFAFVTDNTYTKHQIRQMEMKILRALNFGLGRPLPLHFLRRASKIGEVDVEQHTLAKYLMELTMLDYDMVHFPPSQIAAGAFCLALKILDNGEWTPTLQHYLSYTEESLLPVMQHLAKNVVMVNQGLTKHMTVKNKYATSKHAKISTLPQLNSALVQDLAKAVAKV

PKN2 (PRK2) = PKN2 (PRK2) (Homo sapiens, UniProt Q16513); assay: Kinase selectivity for OMS14; type: biochemical
Sequence of PKN2 (PRK2) (Q16513 whole entry): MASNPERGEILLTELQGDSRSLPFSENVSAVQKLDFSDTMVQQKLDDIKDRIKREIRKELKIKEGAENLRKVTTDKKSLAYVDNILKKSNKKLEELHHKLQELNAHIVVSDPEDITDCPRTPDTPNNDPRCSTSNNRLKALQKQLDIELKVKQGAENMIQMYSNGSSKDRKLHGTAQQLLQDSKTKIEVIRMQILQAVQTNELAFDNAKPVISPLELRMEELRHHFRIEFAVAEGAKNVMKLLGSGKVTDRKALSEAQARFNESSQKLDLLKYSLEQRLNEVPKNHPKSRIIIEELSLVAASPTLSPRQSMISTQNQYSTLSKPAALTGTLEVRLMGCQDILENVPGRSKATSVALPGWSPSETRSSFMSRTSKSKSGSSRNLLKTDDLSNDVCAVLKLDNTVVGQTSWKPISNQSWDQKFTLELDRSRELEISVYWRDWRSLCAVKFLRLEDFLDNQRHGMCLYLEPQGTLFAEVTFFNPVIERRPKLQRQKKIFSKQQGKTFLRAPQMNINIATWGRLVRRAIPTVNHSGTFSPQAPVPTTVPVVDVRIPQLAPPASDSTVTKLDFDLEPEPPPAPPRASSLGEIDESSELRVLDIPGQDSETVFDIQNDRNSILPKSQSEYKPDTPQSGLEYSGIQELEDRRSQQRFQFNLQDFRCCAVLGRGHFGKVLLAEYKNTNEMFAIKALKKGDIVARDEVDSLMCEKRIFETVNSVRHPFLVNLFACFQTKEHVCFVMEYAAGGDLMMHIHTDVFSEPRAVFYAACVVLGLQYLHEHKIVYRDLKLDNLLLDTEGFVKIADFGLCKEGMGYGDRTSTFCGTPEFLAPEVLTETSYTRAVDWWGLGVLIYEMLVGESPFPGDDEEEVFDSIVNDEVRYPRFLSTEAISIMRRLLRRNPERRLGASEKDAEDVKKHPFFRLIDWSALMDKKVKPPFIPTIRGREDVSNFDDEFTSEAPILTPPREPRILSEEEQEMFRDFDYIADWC

AKT1 (PKB α) = AKT1 (PKB α) (Homo sapiens, UniProt P31749); assay: Kinase selectivity for OMS14; type: biochemical
Sequence of AKT1 (PKB α) (P31749 whole entry): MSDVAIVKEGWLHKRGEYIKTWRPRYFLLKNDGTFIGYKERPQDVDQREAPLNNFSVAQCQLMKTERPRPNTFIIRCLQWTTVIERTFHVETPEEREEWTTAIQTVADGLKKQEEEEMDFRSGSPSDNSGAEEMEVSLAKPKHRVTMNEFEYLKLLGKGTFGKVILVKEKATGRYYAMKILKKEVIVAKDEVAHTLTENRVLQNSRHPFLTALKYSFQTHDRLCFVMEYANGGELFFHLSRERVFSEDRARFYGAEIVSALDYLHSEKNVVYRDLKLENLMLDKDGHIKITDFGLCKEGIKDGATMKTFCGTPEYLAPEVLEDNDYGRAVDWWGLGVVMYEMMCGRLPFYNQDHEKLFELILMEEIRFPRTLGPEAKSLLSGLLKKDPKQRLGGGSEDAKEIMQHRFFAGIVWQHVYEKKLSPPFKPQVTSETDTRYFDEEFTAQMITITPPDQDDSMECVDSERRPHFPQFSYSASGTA

[3] = target: PIK3CA E542 K/PIK3R1 (p110 α E542 K/p85 α) (Homo sapiens, UniProt P42336, E542K); assay: Kinase selectivity for OMS14; type: biochemical
Sequence of PIK3CA E542 K/PIK3R1 (p110 α E542 K/p85 α) (P42336 whole entry E542K): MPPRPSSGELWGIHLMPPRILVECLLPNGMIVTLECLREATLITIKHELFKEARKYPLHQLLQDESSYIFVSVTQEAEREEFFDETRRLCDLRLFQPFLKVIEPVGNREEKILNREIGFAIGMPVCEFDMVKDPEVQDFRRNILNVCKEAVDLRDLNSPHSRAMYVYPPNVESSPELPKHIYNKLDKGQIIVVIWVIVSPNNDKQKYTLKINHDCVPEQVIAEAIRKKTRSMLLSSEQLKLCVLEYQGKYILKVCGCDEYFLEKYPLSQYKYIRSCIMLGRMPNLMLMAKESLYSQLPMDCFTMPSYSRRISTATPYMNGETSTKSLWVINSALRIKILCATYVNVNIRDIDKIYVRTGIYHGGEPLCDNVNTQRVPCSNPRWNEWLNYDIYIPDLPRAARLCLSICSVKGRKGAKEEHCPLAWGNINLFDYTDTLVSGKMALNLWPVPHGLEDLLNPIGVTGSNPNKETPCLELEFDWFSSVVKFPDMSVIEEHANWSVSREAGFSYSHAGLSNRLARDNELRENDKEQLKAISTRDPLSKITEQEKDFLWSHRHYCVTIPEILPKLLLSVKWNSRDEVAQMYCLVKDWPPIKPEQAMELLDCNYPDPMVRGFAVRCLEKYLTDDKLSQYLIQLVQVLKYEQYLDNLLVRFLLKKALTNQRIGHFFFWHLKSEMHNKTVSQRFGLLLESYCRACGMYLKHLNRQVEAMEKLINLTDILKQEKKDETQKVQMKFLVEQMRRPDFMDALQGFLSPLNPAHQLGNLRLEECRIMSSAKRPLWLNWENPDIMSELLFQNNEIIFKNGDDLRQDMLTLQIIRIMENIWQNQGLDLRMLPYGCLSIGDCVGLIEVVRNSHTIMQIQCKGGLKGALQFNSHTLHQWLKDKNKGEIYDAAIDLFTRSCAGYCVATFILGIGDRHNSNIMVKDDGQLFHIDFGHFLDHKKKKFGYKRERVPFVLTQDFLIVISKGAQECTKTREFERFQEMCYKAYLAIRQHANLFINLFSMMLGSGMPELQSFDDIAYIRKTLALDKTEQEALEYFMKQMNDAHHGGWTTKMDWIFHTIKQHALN
Sequence of PIK3CA E542 K/PIK3R1 (p110 α E542 K/p85 α) (P27986 whole entry partner): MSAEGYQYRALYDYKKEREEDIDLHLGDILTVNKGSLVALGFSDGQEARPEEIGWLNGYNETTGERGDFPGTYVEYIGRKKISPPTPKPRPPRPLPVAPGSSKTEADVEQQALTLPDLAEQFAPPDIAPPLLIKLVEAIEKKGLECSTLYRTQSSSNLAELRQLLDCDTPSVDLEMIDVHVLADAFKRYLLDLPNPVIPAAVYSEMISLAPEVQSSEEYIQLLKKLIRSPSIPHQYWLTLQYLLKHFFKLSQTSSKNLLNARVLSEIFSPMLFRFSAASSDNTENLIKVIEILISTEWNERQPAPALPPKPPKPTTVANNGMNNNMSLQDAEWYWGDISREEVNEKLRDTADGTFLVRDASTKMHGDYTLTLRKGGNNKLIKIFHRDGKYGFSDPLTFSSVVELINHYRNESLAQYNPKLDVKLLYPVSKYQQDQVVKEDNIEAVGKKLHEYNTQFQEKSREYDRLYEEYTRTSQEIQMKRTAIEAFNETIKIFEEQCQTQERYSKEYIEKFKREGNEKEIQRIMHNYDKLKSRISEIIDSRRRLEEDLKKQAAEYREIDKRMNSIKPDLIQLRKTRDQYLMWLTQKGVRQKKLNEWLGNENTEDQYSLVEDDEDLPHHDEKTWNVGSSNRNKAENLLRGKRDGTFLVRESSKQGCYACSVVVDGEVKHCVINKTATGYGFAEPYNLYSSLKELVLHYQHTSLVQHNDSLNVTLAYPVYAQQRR

[4] = read-out: % of inhibition (mean)
[5] = read-out: % of inhibition, point 1
[6] = read-out: % of inhibition, point 2

## O=C(CNc1ccc([N+](=O)[O-])cc1)Nc1nc2ccccc2s1 [OMS5, N-(1,3-benzothiazol-2-yl)-2-(4-nitroanilino)acetamide]
UACC-257
  GI50: 1.3 µM
  IC50: 2.5 µM
  CC50: 6.3 µM
  TGI: 2.8 µM
OVCAR-3
  GI50: 1.9 µM
  IC50: 4 µM
  CC50: > 100 µM
  TGI: 9.1 µM
[1]
  IC50: 22.1 to 61 µM
NCI 60 cell line panel
  GI50: 0.36 to 2.3 µM
  IC50: 0.44 to 12 µM
NCI-H460
  GI50: 0.4 µM
  IC50: 0.5 µM
  CC50: 39.8 µM
  TGI: 3.3 µM
M14
  GI50: 0.9 µM
  IC50: 1.4 µM
  CC50: 6.5 µM
  TGI: 2.5 µM
KM12
  GI50: 1.2 µM
  IC50: 2.5 µM
  CC50: 52.5 µM
  TGI: 12 µM
SW-620
  GI50: 0.5 µM
  IC50: 0.7 µM
  CC50: 43.7 µM
  TGI: 7.2 µM
T-47D
  GI50: 1 µM
  IC50: 4.6 µM
  CC50: 74.1 µM
  TGI: 4.6 µM
BT-549
  TGI: 6.5 µM
  GI50: 2 µM
  IC50: 5.4 µM
  CC50: 27.5 µM
A549/ATCC
  TGI: 28 µM
  GI50: 0.8 µM
  IC50: 1.5 µM
  CC50: > 100 µM
786-0
  TGI: 12 µM
  GI50: 0.5 µM
  IC50: 0.9 µM
  CC50: 43.7 µM
SNB-75
  GI50: 1.4 µM
  IC50: 3 µM
  CC50: 5.9 µM
  TGI: 2.9 µM
TK-10
  GI50: 1.5 µM
  IC50: 10 µM
  CC50: > 100 µM
  TGI: 15 µM
SF-539
  GI50: 0.5 µM
  IC50: 1.4 µM
  CC50: 6.5 µM
  TGI: 2.1 µM
SK-MEL-2
  GI50: 1.3 µM
  IC50: 3 µM
  CC50: 6.3 µM
  TGI: 2.8 µM

## O=C(CN1CCN(CC(=O)Nc2nc3ccccc3s2)CC1)Nc1ccc([N+](=O)[O-])cc1 [OMS14, N-(benzo[d]thiazol-2-yl)-2-(4-(2-((4-nitrophenyl)amino)-2-oxoethyl)piperazin-1-yl)acetamide]
AKT3 (PKB γ); [4]
  inhibition at 100 µM: 28%
AKT3 (PKB γ); [5]
  inhibition at 100 µM: 27%
AKT3 (PKB γ); [6]
  inhibition at 100 µM: 29%
UACC-257
  GI50: 2.1 µM
  IC50: 4.2 µM
  CC50: 11.7 µM
  TGI: 4.7 µM
OVCAR-3
  GI50: 2.3 µM
  IC50: 4.3 µM
  CC50: > 100 µM
  TGI: 6.6 µM
[1]
  IC50: 22.1 to 61 µM
NCI 60 cell line panel
  GI50: 0.66 to 3.02 µM
  IC50: 0.81 to 9.1 µM
[2]; [4]
  inhibition at 100 µM: 65%
[2]; [5]
  inhibition at 100 µM: 66%
[2]; [6]
  inhibition at 100 µM: 64%
NCI-H460
  GI50: 1.3 µM
  IC50: 1.8 µM
  CC50: 21.9 µM
  TGI: 4.1 µM
M14
  GI50: 1.7 µM
  IC50: 3 µM
  CC50: 8.3 µM
  TGI: 3.8 µM
KM12
  GI50: 2.9 µM
  IC50: 4.5 µM
  CC50: 74.1 µM
  TGI: 13.5 µM
SW-620
  GI50: 0.8 µM
  IC50: 1.1 µM
  CC50: 87.1 µM
  TGI: 5.9 µM
CDK1/cyclin B; [4]
  inhibition at 100 µM: 24%
CDK1/cyclin B; [5]
  inhibition at 100 µM: 23%
CDK1/cyclin B; [6]
  inhibition at 100 µM: 25%
T-47D
  GI50: 2.2 µM
  IC50: 5.6 µM
  CC50: > 100 µM
  TGI: 5.8 µM
BT-549
  TGI: 9.8 µM
  GI50: 3 µM
  IC50: 7.8 µM
  CC50: 36.3 µM
A549/ATCC
  TGI: 4.6 µM
  GI50: 1.9 µM
  IC50: 3.2 µM
  CC50: > 100 µM
PKN2 (PRK2); [4]
  inhibition at 100 µM: 10%
PKN2 (PRK2); [5]
  inhibition at 100 µM: 11%
PKN2 (PRK2); [6]
  inhibition at 100 µM: 8%
786-0
  TGI: 11.5 µM
  GI50: 2.1 µM
  IC50: 3.3 µM
  CC50: 43.7 µM
SNB-75
  GI50: 2 µM
  IC50: 6.6 µM
  CC50: 24 µM
  TGI: 6.0 µM
TK-10
  GI50: 2.2 µM
  IC50: 6.2 µM
  CC50: > 100 µM
  TGI: 7.1 µM
SF-539
  GI50: 2 µM
  IC50: 4.3 µM
  CC50: 20 µM
  TGI: 5.5 µM
SK-MEL-2
  GI50: 1.8 µM
  IC50: 3.5 µM
  CC50: 6.9 µM
  TGI: 3.5 µM
AKT1 (PKB α); [4]
  inhibition at 100 µM: 14%
AKT1 (PKB α); [5]
  inhibition at 100 µM: 11%
AKT1 (PKB α); [6]
  inhibition at 100 µM: 17%
[3]; [4]
  inhibition at 100 µM: 34%
[3]; [5]
  inhibition at 100 µM: 33%
[3]; [6]
  inhibition at 100 µM: 36%
